ChEMBL document CHEMBL3779840, “Discovery of 2-((3-Amino-4-methylphenyl)amino)-N-(2-methyl-5-(3-(trifluoromethyl)benzamido)phenyl)-4-(methylamino)pyrimidine-5-carboxamide (CHMFL-ABL-053) as a Potent, Selective, and Orally Available BCR-ABL/SRC/p38 Kinase Inhibitor for Chronic Myeloid Leukemia” (J Med Chem, 2016)
Activity calls are given as the source filed them. No cut-off for these calls is given here.

How the values were obtained:
KU812 cell line [1] = experiment: Induction of cell cycle arrest in human KU812 cells assessed as accumulation at G0/G1-phase after 12 hrs by propidium iodide/RNase staining based flow cytometry; type: functional
[2] = Antiproliferative activity against human KU812 cells assessed as cell viability after 72 hrs by CellTiter-Glo or CCK-8 assay; type: functional; conditions: KU812, 72 h
KU812 cell line [3] = experiment: Induction of apoptosis in human KU812 cells assessed as increase in cleaved PARP level at 100 nM after 24 hrs by immunoblotting method; type: functional, cell-based
[4] = Antiproliferative activity against human U937 cells assessed as cell viability after 72 hrs by CellTiter-Glo or CCK-8 assay; type: functional; conditions: U-937, 72 h
[5] = AUC(0 to infinity) in Sprague-Dawley rat at 1 mg/kg, iv; type: ADME, organism-based; set-up: dose 1 mg/kg, route intravenous, time infinity; conditions: in vivo
[6] = Apparent clearance in Sprague-Dawley rat at 1 mg/kg, iv; type: ADME, organism-based; conditions: in vivo, read-out: CL(app) (converted)
[7] = target: T1, Proto-oncogene tyrosine-protein kinase Src (Homo sapiens, UniProt P12931); experiment: Inhibition of partial length human wild type SRC expressed in bacterial expression system assessed as residual activity at 1 uM relative to control
[8] = target: Ephrin type-B receptor 6 (Homo sapiens) (UniProt O15197); experiment: Inhibition of partial length human wild type EPHB6 expressed in mammalian expression system assessed as residual activity at 1 uM relative to control
[9] = tested on: Bcr/Abl fusion protein (Homo sapiens), P00519+P11274 [M351T]; conditions: BaF3
[10] = target: T2, Bcr/Abl fusion protein (Homo sapiens) (UniProt P00519+P11274); experiment: Inhibition of BCR/ABL in human MEG01 cells assessed as downregulation of CrkL phosphorylation at […] site after 1 hr by immunoblotting method; type: cell-based; conditions: MEG-01
Summary of the method: (§1)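 KU812, K562 and MEG-01 cells were exposed to compound at the indicated concentrations for 1 h. Whole-cell lysates were then analysed by Western blot for phosphorylated signaling proteins.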

MV4-11 = experiment: Antiproliferative activity against human MV4-11 cells assessed as cell viability after 72 hrs by CellTiter-Glo or CCK-8 assay; type: functional; conditions: MV4-11, 72 h
BaF3 = conditions: Homo sapiens
MEG-01 [11] = experiment: Induction of apoptosis in human MEG01 cells assessed as increase in cleaved PARP level at 100 nM after 48 hrs by immunoblotting method; type: functional, cell-based
[12] = target: T2, Bcr/Abl fusion protein (Homo sapiens); experiment: Inhibition of BCR/ABL autophosphorylation at Y245 site in human MEG01 cells at 300 nM after 1 hr by immunoblotting method; type: cell-based; conditions: MEG-01; summary of the method: as §1
[13] = target: Tyrosine-protein kinase HCK (Homo sapiens) (UniProt P08631); experiment: Inhibition of full length human wild type HCK expressed in bacterial expression system assessed as residual activity at 1 uM relative to control
HEL = experiment: Antiproliferative activity against human HEL cells assessed as cell viability after 72 hrs by CellTiter-Glo or CCK-8 assay; type: functional
[14] = target: T2, Bcr/Abl fusion protein (Homo sapiens); experiment: Inhibition of BCR/ABL in human KU812 cells assessed as downregulation of Stat5 phosphorylation at […] site after 1 hr by immunoblotting method; type: cell-based; summary of the method: as §1
[15] = AUC(0 to infinity) in Sprague-Dawley rat at 10 mg/kg, po; type: ADME, organism-based; set-up: dose 10 mg/kg, time infinity, route oral; conditions: in vivo
[16] = Antiproliferative activity against human MEG01 cells assessed as cell viability after 72 hrs by CellTiter-Glo or CCK-8 assay; type: functional; conditions: MEG-01, 72 h
[17] = target: Ephrin type-A receptor 8 (Homo sapiens) (UniProt P29322); experiment: Inhibition of partial length human wild type EPHA8 expressed in bacterial expression system assessed as residual activity at 1 uM relative to control
K562 [18] = experiment: Induction of cell cycle arrest in human K562 cells assessed as accumulation at G0/G1-phase after 12 hrs by propidium iodide/RNase staining based flow cytometry; type: functional
K562 [19] = experiment: Antitumor activity against human K562 cells xenografted in nu/nu mouse assessed as reduction in tumor growth administered through oral gavage after 16 days of continuous administration; type: functional
Summary of the method: (§2)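 Female nu/nu mice bore established K562 xenografts and received daily oral dosing at 25.0 or 50.0 mg/kg/d, or vehicle, starting when tumors reached 200 to 400 mm3, for 16 days. Groups had 5 animals; data are mean ± SEM. Tumor size and body weight were normalized to initial values, and final tumor weight was recorded. Tumor tissue was stained with HE, Ki-67 and TUNEL.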

[20] = tested on: Mast/stem cell growth factor receptor Kit (Homo sapiens), P10721 [V559D]; experiment: Inhibition of partial length human KIT V559D mutant expressed in bacterial expression system assessed as residual activity at 1 uM relative to control
[21] = target: T2, Bcr/Abl fusion protein (Homo sapiens); experiment: Inhibition of BCR/ABL in human KU812 cells assessed as downregulation of ERK phosphorylation at Thr202/Tyr204 site after 1 hr by immunoblotting method; type: cell-based; summary of the method: as §1
[22] = target: T2, Bcr/Abl fusion protein (Homo sapiens); experiment: Inhibition of BCR/ABL autophosphorylation at Y245 site in human K562 cells at 300 nM after 1 hr by immunoblotting method; type: cell-based; summary of the method: as §1
[23] = target: Epithelial discoidin domain-containing receptor 1 (Homo sapiens, UniProt Q08345); experiment: Inhibition of partial length human wild type DDR1 expressed in bacterial expression system assessed as residual activity at 1 uM relative to control
[24] = Antiproliferative activity against mouse BA/F3 cells assessed as cell viability after 72 hrs by CellTiter-Glo or CCK-8 assay; type: cell-based, BaF3
MEG-01 [25] = experiment: Induction of cell cycle arrest in human MEG01 cells assessed as accumulation at G0/G1-phase after 12 hrs by propidium iodide/RNase staining based flow cytometry; type: functional
MEG-01 [26] = experiment: Induction of apoptosis in human MEG01 cells assessed as increase in cleaved caspase3 level at 100 nM after 48 hrs by immunoblotting method; type: functional, cell-based
[27] = Antiproliferative activity against […] CHL cells assessed as cell viability after 72 hrs by CellTiter-Glo or CCK-8 assay; type: cell-based, Cricetulus griseus; conditions: chinese hamster
[28] = Tmax in Sprague-Dawley rat at 1 mg/kg, iv; type: ADME, organism-based; conditions: in vivo
[29] = target: T1, Proto-oncogene tyrosine-protein kinase Src; experiment: Inhibition of full length recombinant human C-terminal His-tagged SRC expressed in Baculovirus expression system
Summary of the method: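 IC50 values were determined with the Invitrogen SelectScreen biochemical kinase assay.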

K562 [30] = experiment: Induction of apoptosis in human K562 cells assessed as increase in cleaved caspase3 level at 100 nM after 48 hrs by immunoblotting method; type: functional, cell-based
K562 [31] = experiment: Antitumor activity against human K562 cells xenografted in nu/nu mouse assessed as tumor growth inhibition at 50 mg/kg/day, qd administered through oral gavage measured after 16 days; type: functional; conditions: 384 h, read-out: TGI; summary of the method: as §2
[32] = tested on: Mast/stem cell growth factor receptor Kit (Homo sapiens), P10721 [L576P]; experiment: Inhibition of partial length human KIT L576P mutant expressed in bacterial expression system assessed as residual activity at 1 uM relative to control
[33] = target: Tyrosine-protein kinase Blk (Homo sapiens) (UniProt P51451); conditions: BaF3
[34] = Cmax in Sprague-Dawley rat at 1 mg/kg, iv; type: ADME, organism-based; set-up: dose 1 mg/kg, route intravenous; conditions: in vivo

T2 sequence (P00519 whole entry, looked up, the tested form may be a part): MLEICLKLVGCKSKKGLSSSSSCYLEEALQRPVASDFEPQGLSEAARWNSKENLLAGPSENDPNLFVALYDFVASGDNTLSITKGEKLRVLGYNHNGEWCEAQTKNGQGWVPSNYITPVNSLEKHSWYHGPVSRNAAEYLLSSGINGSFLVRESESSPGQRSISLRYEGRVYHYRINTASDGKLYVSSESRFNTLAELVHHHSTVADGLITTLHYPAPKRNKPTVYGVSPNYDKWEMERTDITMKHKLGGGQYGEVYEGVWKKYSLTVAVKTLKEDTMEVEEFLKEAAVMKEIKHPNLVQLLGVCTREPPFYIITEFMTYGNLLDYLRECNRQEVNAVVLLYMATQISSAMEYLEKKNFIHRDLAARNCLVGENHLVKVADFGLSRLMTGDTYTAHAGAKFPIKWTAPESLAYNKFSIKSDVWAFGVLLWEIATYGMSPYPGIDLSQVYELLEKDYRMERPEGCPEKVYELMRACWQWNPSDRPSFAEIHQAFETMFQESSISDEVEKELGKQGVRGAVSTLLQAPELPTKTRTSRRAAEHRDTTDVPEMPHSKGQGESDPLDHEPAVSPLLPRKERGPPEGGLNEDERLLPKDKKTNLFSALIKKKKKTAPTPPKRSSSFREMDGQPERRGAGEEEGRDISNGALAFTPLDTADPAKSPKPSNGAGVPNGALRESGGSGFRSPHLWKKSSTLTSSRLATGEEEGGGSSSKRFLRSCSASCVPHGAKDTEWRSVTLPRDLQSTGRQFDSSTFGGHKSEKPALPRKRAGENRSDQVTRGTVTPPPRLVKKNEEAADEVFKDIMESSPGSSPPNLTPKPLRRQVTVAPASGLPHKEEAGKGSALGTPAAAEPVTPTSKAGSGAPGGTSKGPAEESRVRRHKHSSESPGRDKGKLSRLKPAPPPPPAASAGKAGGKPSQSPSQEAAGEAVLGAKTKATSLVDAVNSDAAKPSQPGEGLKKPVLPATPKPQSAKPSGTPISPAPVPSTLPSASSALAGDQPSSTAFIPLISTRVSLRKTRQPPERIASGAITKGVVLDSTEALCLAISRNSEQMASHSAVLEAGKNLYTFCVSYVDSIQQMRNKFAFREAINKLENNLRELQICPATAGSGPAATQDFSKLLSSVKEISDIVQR
T2 sequence (P11274 whole entry, looked up, the tested form may be a part): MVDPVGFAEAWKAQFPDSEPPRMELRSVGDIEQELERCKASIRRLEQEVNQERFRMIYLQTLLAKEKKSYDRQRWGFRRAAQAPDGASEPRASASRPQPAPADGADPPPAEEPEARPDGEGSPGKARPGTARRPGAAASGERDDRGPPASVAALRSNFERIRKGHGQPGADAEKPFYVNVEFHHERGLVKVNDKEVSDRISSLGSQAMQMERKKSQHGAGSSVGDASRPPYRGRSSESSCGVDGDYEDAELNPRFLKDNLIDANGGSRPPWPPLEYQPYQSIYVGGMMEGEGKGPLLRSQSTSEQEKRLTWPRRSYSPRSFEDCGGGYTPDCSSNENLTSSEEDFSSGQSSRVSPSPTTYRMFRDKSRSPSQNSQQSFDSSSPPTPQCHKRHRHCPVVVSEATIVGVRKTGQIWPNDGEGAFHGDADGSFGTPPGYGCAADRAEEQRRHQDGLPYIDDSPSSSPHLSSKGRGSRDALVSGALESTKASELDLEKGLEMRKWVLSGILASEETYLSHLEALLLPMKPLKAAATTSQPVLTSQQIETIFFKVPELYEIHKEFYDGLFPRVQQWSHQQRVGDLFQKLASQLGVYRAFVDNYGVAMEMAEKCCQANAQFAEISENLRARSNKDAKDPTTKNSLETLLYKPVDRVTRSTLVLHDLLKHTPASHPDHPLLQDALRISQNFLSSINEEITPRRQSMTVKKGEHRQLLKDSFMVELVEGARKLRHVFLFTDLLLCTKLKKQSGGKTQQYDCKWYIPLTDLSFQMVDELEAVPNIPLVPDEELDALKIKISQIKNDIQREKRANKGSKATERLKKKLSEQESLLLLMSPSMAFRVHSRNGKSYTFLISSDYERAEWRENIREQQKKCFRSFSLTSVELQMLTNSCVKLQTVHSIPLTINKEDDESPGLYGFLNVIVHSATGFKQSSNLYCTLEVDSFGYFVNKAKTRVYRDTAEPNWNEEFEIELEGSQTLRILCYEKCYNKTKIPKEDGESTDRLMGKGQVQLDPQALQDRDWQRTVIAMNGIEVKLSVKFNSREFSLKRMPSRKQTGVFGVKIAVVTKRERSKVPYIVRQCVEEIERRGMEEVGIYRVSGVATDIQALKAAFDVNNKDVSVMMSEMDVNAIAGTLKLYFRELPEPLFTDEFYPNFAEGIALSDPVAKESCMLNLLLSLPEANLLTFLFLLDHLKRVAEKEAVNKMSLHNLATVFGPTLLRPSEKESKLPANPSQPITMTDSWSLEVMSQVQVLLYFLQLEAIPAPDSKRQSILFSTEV
T1 sequence (P12931 2-536 limits assumed): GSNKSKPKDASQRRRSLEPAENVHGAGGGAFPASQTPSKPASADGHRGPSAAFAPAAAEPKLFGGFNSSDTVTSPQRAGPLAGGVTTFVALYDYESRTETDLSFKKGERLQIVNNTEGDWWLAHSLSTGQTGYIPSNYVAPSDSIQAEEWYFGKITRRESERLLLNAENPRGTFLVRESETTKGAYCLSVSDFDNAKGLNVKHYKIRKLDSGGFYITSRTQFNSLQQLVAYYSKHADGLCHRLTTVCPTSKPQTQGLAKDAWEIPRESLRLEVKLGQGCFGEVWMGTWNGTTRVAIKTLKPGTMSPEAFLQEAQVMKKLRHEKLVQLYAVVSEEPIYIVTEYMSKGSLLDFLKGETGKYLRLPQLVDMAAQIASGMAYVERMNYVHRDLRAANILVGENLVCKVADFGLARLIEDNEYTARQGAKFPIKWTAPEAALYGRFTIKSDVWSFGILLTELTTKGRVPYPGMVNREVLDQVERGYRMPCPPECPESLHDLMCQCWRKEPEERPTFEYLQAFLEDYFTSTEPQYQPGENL
Sequence of Tyrosine-protein kinase Blk (Homo sapiens) (P51451 2-505 limits assumed): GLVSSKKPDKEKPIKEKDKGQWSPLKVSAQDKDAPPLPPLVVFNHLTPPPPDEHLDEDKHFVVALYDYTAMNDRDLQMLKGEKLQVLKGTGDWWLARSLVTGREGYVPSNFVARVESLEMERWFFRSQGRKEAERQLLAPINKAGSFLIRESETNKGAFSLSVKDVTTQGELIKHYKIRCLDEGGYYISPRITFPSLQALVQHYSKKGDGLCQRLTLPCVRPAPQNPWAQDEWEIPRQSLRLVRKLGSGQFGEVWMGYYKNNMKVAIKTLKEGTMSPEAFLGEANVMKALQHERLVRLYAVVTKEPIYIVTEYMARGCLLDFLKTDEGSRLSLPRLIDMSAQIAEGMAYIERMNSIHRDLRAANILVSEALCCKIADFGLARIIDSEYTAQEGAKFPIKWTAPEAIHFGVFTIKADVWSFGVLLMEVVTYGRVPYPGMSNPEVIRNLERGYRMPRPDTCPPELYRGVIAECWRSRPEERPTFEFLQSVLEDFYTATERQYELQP
Sequence of Tyrosine-protein kinase HCK (Homo sapiens) (P08631 2-526 limits assumed): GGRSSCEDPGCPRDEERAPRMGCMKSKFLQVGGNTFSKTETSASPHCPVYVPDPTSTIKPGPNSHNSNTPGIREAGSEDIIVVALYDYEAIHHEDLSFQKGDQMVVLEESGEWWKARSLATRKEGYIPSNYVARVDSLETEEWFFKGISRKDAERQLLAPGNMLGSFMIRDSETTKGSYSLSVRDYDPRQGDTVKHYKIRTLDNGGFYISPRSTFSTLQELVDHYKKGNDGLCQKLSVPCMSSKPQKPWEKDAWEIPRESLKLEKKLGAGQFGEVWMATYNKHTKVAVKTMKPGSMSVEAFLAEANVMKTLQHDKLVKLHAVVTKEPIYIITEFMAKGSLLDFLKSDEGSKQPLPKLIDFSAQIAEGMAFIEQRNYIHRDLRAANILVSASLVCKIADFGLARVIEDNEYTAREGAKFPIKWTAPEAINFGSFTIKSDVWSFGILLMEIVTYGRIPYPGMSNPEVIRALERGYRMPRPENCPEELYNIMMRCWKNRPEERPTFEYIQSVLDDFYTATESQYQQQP
Sequence of Mast/stem cell growth factor receptor Kit (Homo sapiens), P10721 [V559D] (P10721 whole entry V559D, the tested form may be a part): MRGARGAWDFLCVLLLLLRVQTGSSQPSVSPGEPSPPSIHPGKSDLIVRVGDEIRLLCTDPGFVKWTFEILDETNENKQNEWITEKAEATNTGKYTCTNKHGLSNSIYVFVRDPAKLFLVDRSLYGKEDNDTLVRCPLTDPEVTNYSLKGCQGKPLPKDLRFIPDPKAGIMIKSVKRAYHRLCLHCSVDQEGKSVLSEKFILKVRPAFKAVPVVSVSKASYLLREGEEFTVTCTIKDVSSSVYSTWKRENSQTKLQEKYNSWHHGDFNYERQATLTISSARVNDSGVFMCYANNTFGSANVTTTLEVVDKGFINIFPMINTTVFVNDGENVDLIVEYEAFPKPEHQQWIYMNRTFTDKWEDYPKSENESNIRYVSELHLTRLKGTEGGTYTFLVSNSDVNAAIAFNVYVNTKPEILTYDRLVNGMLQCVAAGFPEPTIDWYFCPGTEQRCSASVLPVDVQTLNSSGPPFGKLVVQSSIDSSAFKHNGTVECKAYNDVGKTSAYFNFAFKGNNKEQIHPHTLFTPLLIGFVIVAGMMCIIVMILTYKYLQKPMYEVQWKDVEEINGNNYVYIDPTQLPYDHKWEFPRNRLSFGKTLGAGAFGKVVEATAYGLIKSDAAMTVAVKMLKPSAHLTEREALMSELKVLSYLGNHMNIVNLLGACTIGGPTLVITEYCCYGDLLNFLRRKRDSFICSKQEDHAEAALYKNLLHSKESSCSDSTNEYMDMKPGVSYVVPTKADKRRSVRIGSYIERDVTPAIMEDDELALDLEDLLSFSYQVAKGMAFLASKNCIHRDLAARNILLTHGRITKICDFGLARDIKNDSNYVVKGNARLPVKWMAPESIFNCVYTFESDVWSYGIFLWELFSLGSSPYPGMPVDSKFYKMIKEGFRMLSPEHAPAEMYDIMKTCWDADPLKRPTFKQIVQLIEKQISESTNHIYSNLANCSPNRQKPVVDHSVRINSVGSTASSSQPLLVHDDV
Sequence of Mast/stem cell growth factor receptor Kit (Homo sapiens), P10721 [L576P] (P10721 whole entry L576P): as the sequence (P10721 whole entry V559D, the tested form may be a part) above, with D559V, L576P counted along it

SMILES: CNc1nc(Nc2ccc(C)c(N)c2)ncc1C(=O)Nc1cc(NC(=O)c2cccc(C(F)(F)F)c2)ccc1C
- Activity (KU812 cell line [1]): Dose-dependent effect
- GI50 [2]: 25 nM
- Activity (KU812 cell line [3]): Active
- GI50 [4]: > 10000 nM
- AUC(0-inf) [5]: 721 ng·h/mL
- clearance [6]: 25.6 mL/min/kg
- Activity [7]: 0.5%
- Activity [8]: 0.95%
- GI50 [9]: 45 nM
- inhibition [10]: Dose-dependent effect
- GI50 (MV4-11): 8000 nM
- GI50 (BaF3): 313 nM
- Activity (MEG-01 [11]): Active
- inhibition [12]: Active
- Activity [13]: 0.7%
- GI50 (HEL): > 10000 nM
- inhibition [14]: Dose-dependent effect
- AUC(0-inf) [15]: 1740 ng·h/mL
- GI50 [16]: 16 nM
- Activity [17]: 0.8%
- Activity (K562 [18]): Dose-dependent effect
- TGI (K562 [19]): Dose-dependent effect
- Activity [20]: 1%
- inhibition [21]: Dose-dependent effect
- inhibition [22]: Active
- Activity [23]: 0%
- GI50 at 72 h [24]: > 10000 nM
- Activity (MEG-01 [25]): Dose-dependent effect
- Activity (MEG-01 [26]): Active
- GI50 at 72 h [27]: > 10000 nM
- Tmax [28]: 1.2 min
- IC50 [29]: 90 nM
- Activity (K562 [30]): Active
- inhibition in vivo at 50 mg/kg/day (K562 [31]): 48.3%
- Activity [32]: 0.8%
- GI50 [33]: 1100 nM
- Cmax [34]: 2400 ng/mL
